Drawing on ChEMBL document CHEMBL4049440, “First Dual Inhibitors of Steroid Sulfatase (STS) and 17β-Hydroxysteroid Dehydrogenase Type 1 (17β-HSD1): Designed Multiple Ligands as Novel Potential Therapeutics for Estrogen-Dependent Diseases” (J Med Chem, 2017), this text covers inhibition and Activity for one molecule.

Data set [1] addresses T1, 17-beta-hydroxysteroid dehydrogenase type 1 (Homo sapiens) (UniProt P14061).
T1 sequence (whole entry): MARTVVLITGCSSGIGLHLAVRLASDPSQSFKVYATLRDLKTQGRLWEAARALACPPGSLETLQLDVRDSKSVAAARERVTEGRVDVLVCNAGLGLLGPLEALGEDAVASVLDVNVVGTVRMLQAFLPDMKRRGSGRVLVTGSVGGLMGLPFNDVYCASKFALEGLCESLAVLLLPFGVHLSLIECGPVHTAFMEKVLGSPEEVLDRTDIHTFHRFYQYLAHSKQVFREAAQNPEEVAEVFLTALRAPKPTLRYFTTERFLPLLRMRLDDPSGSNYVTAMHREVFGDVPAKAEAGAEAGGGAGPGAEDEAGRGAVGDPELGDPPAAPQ
Description: Inhibition of 17beta-HSD1 in human T47D cells at 1 uM preincubated for 1 hr followed by addition of [3H]-E1/E1 as substrate measured after 30 mins by HPLC based radio-detection method. It counts as cell-based.

Data set [2] relates to T47D. The data set is described as follows: Antiproliferative activity against E1S/E1-stimulated human T47D cells assessed as cell viability at 50 to 200 nM measured after 7 days after MTT assay relative to control. It counts as functional. In general terms: Tetrazolium dyes change colour on reduction, which living cells bring about.
Data set [3] addresses T2, Steryl-sulfatase (Homo sapiens) (UniProt P08842).
T2 sequence (whole entry): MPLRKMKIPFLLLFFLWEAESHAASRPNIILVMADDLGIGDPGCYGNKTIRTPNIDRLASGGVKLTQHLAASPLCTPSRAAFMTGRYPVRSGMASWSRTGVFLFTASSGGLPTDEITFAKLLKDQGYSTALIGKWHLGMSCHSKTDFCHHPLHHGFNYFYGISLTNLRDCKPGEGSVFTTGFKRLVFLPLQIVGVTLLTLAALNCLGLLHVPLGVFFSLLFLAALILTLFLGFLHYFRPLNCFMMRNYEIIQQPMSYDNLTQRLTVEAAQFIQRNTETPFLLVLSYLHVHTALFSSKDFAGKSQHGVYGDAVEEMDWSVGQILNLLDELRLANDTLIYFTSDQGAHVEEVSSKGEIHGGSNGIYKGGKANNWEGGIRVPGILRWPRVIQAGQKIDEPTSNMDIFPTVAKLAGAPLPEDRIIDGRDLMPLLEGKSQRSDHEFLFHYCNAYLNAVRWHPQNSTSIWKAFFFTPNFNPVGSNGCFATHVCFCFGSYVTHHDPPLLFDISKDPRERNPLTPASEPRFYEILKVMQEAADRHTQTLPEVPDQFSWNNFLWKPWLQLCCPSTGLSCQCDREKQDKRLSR
Description: Inhibition of STS in human T47D cells assessed as [3H]-E1S level at 200 nM after 48 hrs by HPLC based radio-detection method. The format is cell-based. On the set-up: scale not given: the % may be the effect or the level left.

For data set [4], the target named is T1, 17-beta-hydroxysteroid dehydrogenase type 1 (Homo sapiens). Description: Inhibition of 17beta-HSD1 in human T47D cells assessed as [3H]-E1 level at 200 nM after 48 hrs by HPLC based radio-detection method (reference value: 0.9%). The format is cell-based. On the set-up: scale not given: the % may be the effect or the level left.
Data set [5] shares this target. The data set is described as follows: Inhibition of 17beta-HSD1 in human T47D cells assessed as [3H]-E2 level at 200 nM after 48 hrs by HPLC based radio-detection method (reference value: 95.2%). The format is cell-based. Further details: scale not given: the % may be the effect or the level left.
Data set [6] shares this target. The data set is described as follows: Inhibition of human placental cytosolic 17beta-HSD1 at 1 uM using [3H]-E1/E1 substrate and NADH after 10 mins by HPLC based radio-detection method. A digest of the protocol:
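Enzyme from the cytosolic fraction of human placenta, incubated with radiolabelled estrone as substrate. Values are the mean of at least two independent experiments, each run in duplicate, with standard deviation under 15%.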

Data set [7] addresses T3, 17beta-HSD2 (17-beta-hydroxysteroid dehydrogenase type 2) (Homo sapiens, UniProt P37059).
T3 sequence (P37059 whole entry): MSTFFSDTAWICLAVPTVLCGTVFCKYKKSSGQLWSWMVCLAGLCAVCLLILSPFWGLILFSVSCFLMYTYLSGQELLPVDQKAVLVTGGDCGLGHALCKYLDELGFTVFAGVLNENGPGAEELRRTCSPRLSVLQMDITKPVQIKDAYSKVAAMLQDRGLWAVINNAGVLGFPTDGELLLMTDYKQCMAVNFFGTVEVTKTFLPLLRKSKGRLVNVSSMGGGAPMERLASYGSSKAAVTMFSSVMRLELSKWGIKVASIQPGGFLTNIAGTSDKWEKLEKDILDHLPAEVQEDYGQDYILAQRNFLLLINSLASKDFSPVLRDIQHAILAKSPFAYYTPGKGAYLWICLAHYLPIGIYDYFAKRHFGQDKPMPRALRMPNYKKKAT
Description: Inhibition of human placental microsomal 17beta-HSD2 at 1 uM using [3H]-E2/E2 substrate and NAD+ after 20 mins by HPLC based radio-detection method. The note with it: human placental microsomal 17beta-HSD2, probe [3H]-E2/E2.

As to `NS(=O)(=O)Oc1ccc2c3c(c(=O)oc2c1)CCCCC3` [IROSUSTAT], the inhibition (as a rule, the relative decrease from the control value, in per cent) in data set [1] was less than 5%; in data set [6], less than 10%. For the same molecule, the Activity is 200% in data set [2], 50% in data set [3], 0.8% in data set [4] and 49.2% in data set [5]. Also, the inhibition at 20 min, 1 µM in data set [7] was less than 10%.
